According to PMC9673813 (International Journal of Nanomedicine, 2022):
Values after ≈ are worked out from the molar mass of the structure shown. Where two headings read alike, the source gives them in different places.

Legend:
[1] = In vitro release investigation; format: physicochemical
Outline: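 Test formulation (1 mL, 200 ug/mL) was placed in a dialysis bag (8000–14,000 Da) in 200 mL PBS with 0.2% Tween-80, at 37 °C and 120 r/min. 3 mL of medium was withdrawn and replaced at 0.25–168 h. Samples were centrifuged at 8000 r/min for 10 min, and supernatant was analysed by HPLC for cumulative release. Data were fitted to zero-order, first-order and Higuchi models, with r² calculated; n=3.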

[2] = Pharmacokinetics in SD rats; format: in vivo; conditions: 10 mg/kg
Outline: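 SD rats (n=5/group) were injected with 10 mg/kg. Blood (0.3 mL) was collected at 0.08–120 h into heparin tubes and centrifuged. Plasma (100 μL) was extracted with methanol:ethyl acetate 10:90 and analysed by HPLC: C18 column, acetonitrile–phosphate water pH 4.0 65:35, 0.8 mL/min, 30 °C, 227 nm. Results are mean ± SEM.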

[3] = test system: breast cancer cell line MCF-7; experiment: In vitro cytotoxicity assay; format: cell-based; conditions: Homo sapiens
Outline: (§1)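 Cells grown in high-glucose DMEM with 10% FBS and 1% penicillin/streptomycin at 37°C, 5% CO2. Log-phase cells trypsinized, seeded at 5×10³/well, grown 24 h. Test formulations and blank nanoparticles added at 5, 10, 20, 40, 80 ug/mL for 24, 48, 72 or 96 h. MTT (5 mg/mL stock) added for 3–4 h, formazan dissolved in DMSO, A490 read. Inhibition rate calculated from blank-, control- and test-well OD. Dose–effect curves plotted; n=3.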

[4] = test system: normal hepatocyte cell line L02; experiment: In vitro cytotoxicity assay; format: cell-based
Outline: as §1

[5] = test system: MCF-7 tumor; experiment: In vivo antitumor assessment in MCF-7 tumor-bearing nude mice; design: species or system BALB/c nude mice
Outline: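 Female BALB/c nude mice, 4 weeks old, were inoculated in the left armpit with 0.1 mL MCF-7 suspension (3 × 10⁷ cells/mL). Dosing started at ~100 mm³ (n=10/group; saline control): 10 mg/kg intraperitoneally every 3 days for 20 days. Body weight and tumor volume (V = π/6·AB²) were measured every 3 days, and deaths tallied every 5 days. Tumors were weighed on day 20; IR = 1 − drug/control tumor weight. Procedures were blinded.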

[6] = In vivo acute toxicity; design: species or system BALB/c mice; conditions: single i.p. 40 mg/kg
Outline: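 Female BALB/c mice, 7 weeks, 20 ± 3 g, n=10/group, received a single intraperitoneal 40 mg/kg dose; saline control at equal volume. Status and deaths were recorded daily, and survival was followed over 10 days. Heart, liver and kidney from three randomly selected mice per group were H&E-stained for pathology.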

[7] = In vivo cumulative toxicity; design: species or system BALB/c mice

CC(=O)O[C@H]1C(=O)[C@@]2(C)[C@H]([C@H](OC(=O)c3ccccc3)[C@]3(O)C[C@H](OC(=O)[C@H](O)[C@@H](NC(=O)c4ccccc4)c4ccccc4)C(C)=C1C3(C)C)[C@]1(OC(C)=O)CO[C@@H]1C[C@@H]2O [PTX, Paclitaxel]
release model that the in vitro release behavior accords with [1]: first-order model
cumulative release rate at 24 h ([1]; PBS with 0.2% Tween-80, 37 °C, 24 h): over 60%
First-Order Equation k1 ([1]; rate constant of release): 0.0711
Higuchi's Equation kh ([1]; rate constant of release): 7.2999
Zero Order Equation k0 ([1]; rate constant of release): 0.5097
time up to which plasma PTX concentration stayed detectable ([2]; SD rats, intravenous injection, sampling to 120 h): 12 h
AUC(0-t) ([2]; SD, rat, plasma, iv): 2380 ± 276 ng·h/mL
MRT last ([2]; SD, rat, plasma, iv): 4.94 ± 0.653 h
Tmax ([2]; SD, rat, plasma, iv): 0.25 ± 0.02 h
Vd ([2]; SD, rat, plasma, iv): 54.5 ± 8.53 L/kg
clearance ([2]; SD, rat, plasma, iv): 57.2 mL/min/kg
half-life ([2]; SD, rat, plasma, iv): 11 ± 0.773 h
IC50 ([3]; MCF7, 24 h, read-out: IC50 24 h): > 80 µg/mL
IC50 ([3]; MCF7, 48 h, read-out: IC50 48 h): 64.3 ± 5.73 µg/mL (≈ 75.3 µM)
IC50 ([3]; MCF7, 72 h, read-out: IC50 72h): 26.2 ± 2.68 µg/mL (≈ 30.7 µM)
IC50 ([3]; MCF7, 96 h, read-out: IC50 96h): 12.7 ± 0.97 µg/mL (≈ 14.8 µM)
IC50 ([4]; 24 h, read-out: IC50 24 h): > 80 µg/mL
IC50 ([4]; 48 h, read-out: IC50 48 h): > 80 µg/mL
IC50 ([4]; 72 h, read-out: IC50 72h): 36.9 ± 3.18 µg/mL (≈ 43.2 µM)
IC50 ([4]; 96 h, read-out: IC50 96h): 17.3 ± 0.83 µg/mL (≈ 20.3 µM)
inhibition at 10 µg/mL ([4]; 96 h, read-out: inhibitory rate on cell growth higher than PTX-SLN@CUD): 40.1%
deaths / survival of tumor-bearing nude mice during the test ([5]; 10 mg/kg i.p. every three days, 20 days): death of three nude mice
tumor volume at 20 days / end of trial ([5]; 10 mg/kg i.p. every three days, day 20): 1000 mm^3
tumor inhibition rate ([5]; 10 mg/kg i.p. every three days, day 20, by tumor weight): 32.93%
change of average body weight of nude mice ([5]; 10 mg/kg, 20 days versus beginning): significant decrease
cancer cell necrosis (H&E staining of tumors) ([5]; 10 mg/kg, after 20 days): 25%
pathology of heart, liver and kidney tissues (H&E), acute toxicity [6]: severe necrosis
mouse deaths in acute toxicity trial ([6]; n=10): 10 mice all died within 5 h
pathology of heart, liver and kidney tissues (H&E), cumulative toxicity ([7]; 10 mg/kg i.p. every three days for 60 days): Some damage to cells and muscle fibers
mouse deaths within 60 days / throughout the experiment, cumulative toxicity ([7]; 10 mg/kg i.p. every three days for 60 days, n=10): all mice in this group died
mouse deaths within seven days, cumulative toxicity ([7]; 10 mg/kg i.p. every three days, n=10): three mice died
